In the array DNA melting data of Ke et al. (doi:10.1101/2024.01.08.574731):

Columns and labels:
[1] = folding enthalpy; higher = less favourable; fluorescence melt of hairpins on a sequencing array, two-state fit; conditions: sodium 0.088 M
In short: (§1)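 Folding enthalpy and melting temperature were estimated with bootstrapped two-state fits and combined across four replicates by inverse-variance weighting, with fitted temperatures raised by 9.35 °C to match UV melts. The data were Cy3 fluorescence of library hairpins, with annealed Cy3 and quencher oligos, on a sequenced MiSeq flow cell in 50 mM Na-HEPES pH 8.0, 25 mM NaCl, imaged in 2.5 °C steps up to 60 °C and normalised to pre-quench Cy3 and control constructs.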

[2] = melting temperature; fluorescence melt of hairpins on a sequencing array, two-state fit, raised by 9.35 °C to match UV melts; conditions: sodium 0.088 M
In short: as §1

| Sequence | folding enthalpy [1] | Tm [2] |
| --- | --- | --- |
| GCGGAAGGAAACTTCCAC (.(((((....))))).) | -15.9 kcal/mol | 37.4 °C |
| GCGGAATCCGC ((((...)))) | -23.4 kcal/mol | 51.7 °C |
| GCGGACACCGC ((((...)))) | -26.3 kcal/mol | 56.2 °C |
| GCGGACCCCCGC ((((....)))) | -34.6 kcal/mol | 53.3 °C |
| GCGGACGAAAGTCATCGC ((((((....)))..))) | -25.7 kcal/mol | 50.1 °C |
| GCGGACGAAAGTCCCGC ((((((....))).))) | -20.8 kcal/mol | 67.1 °C |
| GCGGACGAAAGTCGCCGC ((((((....)))..))) | -18.1 kcal/mol | 52.4 °C |
| GCGGACGCCCGC ((((....)))) | -20.1 kcal/mol | 56.1 °C |
| GCGGACTCCCGC ((((....)))) | -32.8 kcal/mol | 53.1 °C |
| GCGGAGACCCGC ((((....)))) | -20.5 kcal/mol | 52.8 °C |
| GCGGAGCGAAAGCAACGC (((..((....))..))) | -20.2 kcal/mol | 66.9 °C |
| GCGGAGCGAAAGCACGGC ((.(.((....)).).)) | -9.69 kcal/mol | 45.5 °C |
| GCGGAGCGAAAGCCACGC (((..((....))..))) | -15.7 kcal/mol | 58.4 °C |
| GCGGAGCGAAAGCCCAGC ((.(.((....)).).)) | -12.1 kcal/mol | 42.5 °C |
| GCGGAGCGAAAGCGCGGC ((.(.((....)).).)) | -15.3 kcal/mol | 58.6 °C |
| GCGGAGCGAAAGCTCTGC ((.((((....)))).)) | -35.8 kcal/mol | 68 °C |
| GCGGAGCGAAAGCTTTGC ((..(((....)))..)) | -14.3 kcal/mol | 45.5 °C |
| GCGGAGGGAAACCTTCGC (((.(((....))).))) | -46.5 kcal/mol | 56.5 °C |
| GCGGAGTCCGC ((((...)))) | -25.6 kcal/mol | 52.4 °C |
| GCGGAGTCGAAAGACCGC (((..(((....)))))) | -38 kcal/mol | 53.7 °C |
| GCGGATACCCGC ((((....)))) | -24.3 kcal/mol | 54.2 °C |
| GCGGATCCGAAAGGACGC (((..(((....)))))) | -25.6 kcal/mol | 53.3 °C |
| GCGGATCGAAAGATTCGC (((.(((....))).))) | -45.9 kcal/mol | 60.8 °C |
| GCGGATGCCCGC ((((....)))) | -14.4 kcal/mol | 55 °C |
| GCGGATGGAAACGTCCGC (((((.(....).))))) | -45.9 kcal/mol | 62.6 °C |

| Sequence | folding enthalpy [1] | Tm [2] |
| --- | --- | --- |
| GCGGATGGAAACGTCTGC ((.((.(....).)).)) | -28.1 kcal/mol | 44.3 °C |
| GCGGATTTCCGC ((((....)))) | -22.4 kcal/mol | 64.6 °C |
| GCGGCAATCCGC ((((....)))) | -21.9 kcal/mol | 52.3 °C |
| GCGGCACCCGC ((((...)))) | -21.9 kcal/mol | 56.4 °C |
| GCGGCACCGAAAGGTCGC (((..(((....)))))) | -21.1 kcal/mol | 54.4 °C |
| GCGGCACTCCGC ((((....)))) | -25.8 kcal/mol | 57.5 °C |
| GCGGCAGACCGC ((((....)))) | -23.2 kcal/mol | 56.2 °C |
| GCGGCAGGAAACCGCCAC (.(((.(....).))).) | -12.7 kcal/mol | 47.5 °C |
| GCGGCATCCGC ((((...)))) | -17.9 kcal/mol | 54.8 °C |
| GCGGCATTCCGC ((((....)))) | -23.7 kcal/mol | 56.1 °C |
| GCGGCCAACCGC ((((....)))) | -21.6 kcal/mol | 56.2 °C |
| GCGGCCACGAAAGTGCGC (((..(((....)))))) | -17.4 kcal/mol | 52.7 °C |
| GCGGCCATCCGC ((((....)))) | -18.5 kcal/mol | 60 °C |
| GCGGCCCCCGC ((((...)))) | -20.4 kcal/mol | 56.6 °C |
| GCGGCCCTCCGC ((((....)))) | -26.5 kcal/mol | 59.6 °C |
| GCGGCCGAAAGGCAACGC ((((((....)))..))) | -19.1 kcal/mol | 64.3 °C |
| GCGGCCGAAAGGCATCGC ((((((....)))..))) | -23 kcal/mol | 53.1 °C |
| GCGGCCGAAAGGCCACGC ((((((....)))..))) | -13.6 kcal/mol | 65.1 °C |
| GCGGCCGAAAGGCTCGC ((((((....))).))) | -23.5 kcal/mol | 68.8 °C |
| GCGGCGACCCGC ((((....)))) | -15.4 kcal/mol | 57.3 °C |
| GCGGCGATCCGC ((((....)))) | -16.7 kcal/mol | 54 °C |
| GCGGCGCCCCGC ((((....)))) | -16.4 kcal/mol | 52.7 °C |
| GCGGCGCCGAAAGGCCGC (((..(((....)))))) | -14.3 kcal/mol | 67.2 °C |
| GCGGCGCGAAAGCACGGC ((.(.((....)).).)) | -20.5 kcal/mol | 56.4 °C |
